Data: ChEMBL document CHEMBL2062435, “Synthesis and in vitro antibacterial activity of gemifloxacin derivatives containing a substituted benzyloxime moiety” (2012)

Assays:
Format in all cases: functional
[1] = tested on: Staphylococcus aureus; test: Antimicrobial activity against Staphylococcus aureus ATCC […] after 18-24 hrs by two-fold serial dilution method
In short: (§1)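 Agar-medium twofold serial dilution against Gram-positive and Gram-negative strains; MIC taken as the lowest compound concentration giving complete inhibition of bacterial growth after incubation at 35 °C for 18-24 h.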

[2] = tested on: Staphylococcus aureus; test: Antimicrobial activity against extended spectrum beta-lactamases-producing methicillin-resistant Staphylococcus aureus 10-11 after 18-24 hrs by two-fold serial dilution method
In short: (§2)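 Agar twofold serial dilution MIC against clinical isolates. MIC was taken as the lowest concentration giving complete inhibition of bacterial growth after incubation at 35 °C for 18-24 h.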

[3] = tested on: Staphylococcus aureus; test: Antimicrobial activity against extended spectrum beta-lactamases-producing methicillin-resistant Staphylococcus aureus 10-15 after 18-24 hrs by two-fold serial dilution method; in short: as §2
[4] = tested on: Staphylococcus aureus; test: Antimicrobial activity against extended spectrum beta-lactamases-producing methicillin-sensitive Staphylococcus aureus 10-13 after 18-24 hrs by two-fold serial dilution method; in short: as §1
[5] = tested on: Staphylococcus aureus; test: Antimicrobial activity against extended spectrum beta-lactamases-producing methicillin-sensitive Staphylococcus aureus 10-14 after 18-24 hrs by two-fold serial dilution method; in short: as §1
[6] = tested on: Staphylococcus epidermidis; test: Antimicrobial activity against extended spectrum beta-lactamases-producing methicillin-resistant Staphylococcus epidermidis 10-10 after 18-24 hrs by two-fold serial dilution method; in short: as §2
[7] = tested on: Staphylococcus epidermidis; test: Antimicrobial activity against extended spectrum beta-lactamases-producing methicillin-resistant Staphylococcus epidermidis 10-13 after 18-24 hrs by two-fold serial dilution method; in short: as §2
[8] = tested on: Staphylococcus epidermidis; test: Antimicrobial activity against extended spectrum beta-lactamases-producing methicillin-sensitive Staphylococcus epidermidis 10-11 after 18-24 hrs by two-fold serial dilution method; in short: as §1
[9] = tested on: Staphylococcus epidermidis; test: Antimicrobial activity against extended spectrum beta-lactamases-producing methicillin-sensitive Staphylococcus epidermidis 10-13 after 18-24 hrs by two-fold serial dilution method; in short: as §1
[10] = tested on: Staphylococcus epidermidis; test: Antimicrobial activity against extended spectrum beta-lactamases-producing methicillin-sensitive Staphylococcus epidermidis 10-15 after 18-24 hrs by two-fold serial dilution method; in short: as §1
[11] = tested on: Enterococcus faecalis; test: Antimicrobial activity against Enterococcus faecalis 10-5 after 18-24 hrs by two-fold serial dilution method; in short: as §1
[12] = tested on: Enterococcus faecalis; test: Antimicrobial activity against Enterococcus faecalis 10-6 after 18-24 hrs by two-fold serial dilution method; in short: as §1
[13] = tested on: Enterococcus faecalis; test: Antimicrobial activity against Enterococcus faecalis 10-7 after 18-24 hrs by two-fold serial dilution method; in short: as §1
[14] = tested on: Enterococcus faecium; test: Antimicrobial activity against Enterococcus faecium 10-5 after 18-24 hrs by two-fold serial dilution method; in short: as §1
[15] = tested on: Enterococcus faecium; test: Antimicrobial activity against Enterococcus faecium 10-9 after 18-24 hrs by two-fold serial dilution method; in short: as §1
[16] = tested on: Streptococcus pneumoniae; test: Antimicrobial activity against extended spectrum beta-lactamases-producing Streptococcus pneumoniae 10-1 after 18-24 hrs by two-fold serial dilution method; in short: as §1
[17] = tested on: Streptococcus pneumoniae; test: Antimicrobial activity against extended spectrum beta-lactamases-producing Streptococcus pneumoniae 10-4 after 18-24 hrs by two-fold serial dilution method; in short: as §1
[18] = tested on: Escherichia coli; test: Antimicrobial activity against Escherichia coli ATCC 25922 after 18-24 hrs by two-fold serial dilution method; in short: as §1
[19] = tested on: Escherichia coli; test: Antimicrobial activity against Escherichia coli 10-1 after 18-24 hrs by two-fold serial dilution method; in short: as §1
[20] = tested on: Escherichia coli; test: Antimicrobial activity against Escherichia coli 10-2 after 18-24 hrs by two-fold serial dilution method; in short: as §1
[21] = tested on: Escherichia coli; test: Antimicrobial activity against extended spectrum beta-lactamases-producing Escherichia coli 10-2 after 18-24 hrs by two-fold serial dilution method; in short: as §1
[22] = tested on: Escherichia coli; test: Antimicrobial activity against Escherichia coli 10-3 after 18-24 hrs by two-fold serial dilution method; in short: as §1
[23] = tested on: Escherichia coli; test: Antimicrobial activity against extended spectrum beta-lactamases-producing Escherichia coli 10-3 after 18-24 hrs by two-fold serial dilution method; in short: as §1
[24] = tested on: Escherichia coli; test: Antimicrobial activity against extended spectrum beta-lactamases-producing Escherichia coli 10-4 after 18-24 hrs by two-fold serial dilution method; in short: as §1
[25] = tested on: Klebsiella pneumoniae; test: Antimicrobial activity against extended spectrum beta-lactamases-producing Klebsiella pneumoniae 10-1 after 18-24 hrs by two-fold serial dilution method; in short: as §1
[26] = tested on: Klebsiella pneumoniae; test: Antimicrobial activity against Klebsiella pneumoniae 10-2 after 18-24 hrs by two-fold serial dilution method; in short: as §1
[27] = tested on: Klebsiella pneumoniae; test: Antimicrobial activity against extended spectrum beta-lactamases-producing Klebsiella pneumoniae 10-2 after 18-24 hrs by two-fold serial dilution method; in short: as §1
[28] = tested on: Klebsiella pneumoniae; test: Antimicrobial activity against Klebsiella pneumoniae 10-3 after 18-24 hrs by two-fold serial dilution method; in short: as §1
[29] = tested on: Klebsiella pneumoniae; test: Antimicrobial activity against extended spectrum beta-lactamases-producing Klebsiella pneumoniae 10-3 after 18-24 hrs by two-fold serial dilution method; in short: as §1
[30] = tested on: Klebsiella pneumoniae; test: Antimicrobial activity against Klebsiella pneumoniae 10-4 after 18-24 hrs by two-fold serial dilution method; in short: as §1
[31] = tested on: Pseudomonas aeruginosa; test: Antimicrobial activity against Pseudomonas aeruginosa 10-12 after 18-24 hrs by two-fold serial dilution method; in short: as §1
[32] = tested on: Pseudomonas aeruginosa; test: Antimicrobial activity against extended spectrum beta-lactamases-producing Pseudomonas aeruginosa 10-5 after 18-24 hrs by two-fold serial dilution method; in short: as §1
[33] = tested on: Pseudomonas aeruginosa; test: Antimicrobial activity against extended spectrum beta-lactamases-producing Pseudomonas aeruginosa 10-9 after 18-24 hrs by two-fold serial dilution method; in short: as §1
[34] = tested on: Pseudomonas aeruginosa; test: Antimicrobial activity against extended spectrum beta-lactamases-producing Pseudomonas aeruginosa 10-15 after 18-24 hrs by two-fold serial dilution method; in short: as §1
[35] = tested on: Pseudomonas aeruginosa; test: Antimicrobial activity against extended spectrum beta-lactamases-producing Pseudomonas aeruginosa 10-18 after 18-24 hrs by two-fold serial dilution method; in short: as §1
[36] = tested on: Pseudomonas aeruginosa; test: Antimicrobial activity against extended spectrum beta-lactamases-producing Pseudomonas aeruginosa 10-20 after 18-24 hrs by two-fold serial dilution method; in short: as §1

Compound	MIC [1] [µg/mL]	MIC [2] [µg/mL]	MIC [3] [µg/mL]	MIC [4] [µg/mL]	MIC [5] [µg/mL]	MIC [6] [µg/mL]	MIC [7] [µg/mL]	MIC [8] [µg/mL]	MIC [9] [µg/mL]	MIC [10] [µg/mL]	MIC [11] [µg/mL]	MIC [12] [µg/mL]	MIC [13] [µg/mL]	MIC [14] [µg/mL]	MIC [15] [µg/mL]	MIC [18] [µg/mL]	MIC [19] [µg/mL]	MIC [20] [µg/mL]	MIC [21] [µg/mL]	MIC [22] [µg/mL]	other results
COc1cc(CO/N=C2\CN(c3nc4c(cc3F)c(=O)c(C(=O)O)cn4C3CC3)CC2CN)ccc1OC(F)F.CS(=O)(=O)O (racemic)	0.008	2	0.5	0.06	0.03	2	4	0.25	8	4	2	8	4	8	16	0.06	> 128	16	> 128	16	MIC [16]: 0.25 µg/mL; MIC [17]: 2 µg/mL; MIC [23]: > 128 µg/mL; MIC [24]: 8 µg/mL; MIC [25]: > 128 µg/mL; MIC [26]: > 128 µg/mL; MIC [27]: > 128 µg/mL; MIC [28]: 8 µg/mL; MIC [29]: > 128 µg/mL; MIC [30]: > 128 µg/mL; MIC [31]: 8 µg/mL; MIC [32]: 8 µg/mL; MIC [33]: 8 µg/mL; MIC [34]: 32 µg/mL; MIC [35]: 16 µg/mL; MIC [36]: 8 µg/mL
COc1ccc(CO/N=C2\CN(c3nc4c(cc3F)c(=O)c(C(=O)O)cn4C3CC3)CC2CN)cc1OC.CS(=O)(=O)O (racemic)	0.03	0.5	0.125	0.5	0.06	0.5	0.25	2	0.5	4	0.5	2	1	4	4	0.06	16	8	> 128	16	MIC [16]: 0.5 µg/mL; MIC [17]: 4 µg/mL; MIC [23]: 16 µg/mL; MIC [24]: 2 µg/mL; MIC [25]: 64 µg/mL; MIC [26]: 128 µg/mL; MIC [27]: > 128 µg/mL; MIC [28]: 4 µg/mL; MIC [29]: > 128 µg/mL; MIC [30]: > 128 µg/mL; MIC [31]: 0.03 µg/mL; MIC [32]: 2 µg/mL; MIC [33]: 8 µg/mL; MIC [34]: 1 µg/mL; MIC [35]: 4 µg/mL; MIC [36]: 0.06 µg/mL
CS(=O)(=O)O.NCC1CN(c2nc3c(cc2F)c(=O)c(C(=O)O)cn3C2CC2)C/C1=N\OCc1cc2c(cc1[N+](=O)[O-])OCO2 (racemic)	0.008	4	2	0.25	0.25	2	1	0.25	8	2	4	32	8	16	8	0.008	> 128	8	> 128	32	MIC [17]: 2 µg/mL; MIC [23]: 32 µg/mL; MIC [24]: 8 µg/mL; MIC [25]: > 128 µg/mL; MIC [26]: > 128 µg/mL; MIC [27]: > 128 µg/mL; MIC [28]: 8 µg/mL; MIC [29]: > 128 µg/mL; MIC [30]: > 128 µg/mL; MIC [31]: 8 µg/mL; MIC [32]: 8 µg/mL; MIC [33]: 4 µg/mL; MIC [34]: 8 µg/mL; MIC [35]: 4 µg/mL; MIC [36]: 4 µg/mL
C[C@H]1COc2c(N3CCN(C)CC3)c(F)cc3c(=O)c(C(=O)O)cn1c23.C[C@H]1COc2c(N3CCN(C)CC3)c(F)cc3c(=O)c(C(=O)O)cn1c23.O [LEVOFLOXACIN]	0.25	32	16	0.5	0.25	8	4	128	4	128	8	64	16	32	32	< 0.008	4	0.25	16	4	MIC [23]: 8 µg/mL; MIC [25]: 8 µg/mL; MIC [26]: 32 µg/mL; MIC [27]: 8 µg/mL; MIC [29]: 8 µg/mL; MIC [30]: 32 µg/mL; MIC [31]: 0.25 µg/mL; MIC [32]: 0.25 µg/mL; MIC [33]: 0.25 µg/mL; MIC [34]: 0.5 µg/mL; MIC [36]: 0.25 µg/mL
